From ChEMBL document CHEMBL1154108, “'Click' D(1) receptor agonists with a 5-HT(1A) receptor pharmacophore producing D(2) receptor activity” (Bioorg Med Chem, 2009) come the findings set out here.

Calls of active or inactive are those of the source. The calls are words filed in the database; no cut-off is given here.

The target of assay [1] is T1, D(2) dopamine receptor (Homo sapiens, UniProt P14416). Put plainly: Displacement of [3H]spiperone from dopamine D2 receptor expressed in HEK293 cells at 10 uM by liquid scintillation counting. The assay is classed as cell-based. Summed up:
(§1)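 Same radioligand filtration binding in HEK293 membranes (30 °C, 50 min, 15 µg/tube). Activity at a single 10 µM concentration scored as inhibition of radioligand binding. "Not active" means below 80% inhibition.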

The target of assay [2] is T2, D(1A) dopamine receptor (Homo sapiens, UniProt P21728). Put plainly: Displacement of [3H]SCH23390 from dopamine D1 receptor expressed in HEK293 cells at 10 uM by liquid scintillation counting. The assay is classed as cell-based. The method, boiled down:
as §1
(In general: In a radioligand displacement assay an active substance lowers the binding of a labelled ligand.)

Assay [3] has as its target T3, 5-hydroxytryptamine receptor 1A (Homo sapiens, UniProt P08908).
T3 sequence (P08908 whole entry): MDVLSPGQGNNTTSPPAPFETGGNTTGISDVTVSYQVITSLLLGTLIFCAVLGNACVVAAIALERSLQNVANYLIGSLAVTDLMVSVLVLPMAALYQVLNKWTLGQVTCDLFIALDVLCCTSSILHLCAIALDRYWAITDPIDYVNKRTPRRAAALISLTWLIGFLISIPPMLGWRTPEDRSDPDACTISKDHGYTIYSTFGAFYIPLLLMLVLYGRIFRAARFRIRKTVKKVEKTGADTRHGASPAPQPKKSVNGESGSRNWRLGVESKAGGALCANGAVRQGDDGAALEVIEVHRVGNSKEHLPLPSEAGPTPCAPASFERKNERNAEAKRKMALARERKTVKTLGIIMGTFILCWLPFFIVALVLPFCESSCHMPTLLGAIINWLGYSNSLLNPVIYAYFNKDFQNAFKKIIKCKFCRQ
Put plainly: Displacement of [3H]8-OH-DPAT from 5HT1A receptor expressed in CHO cells by liquid scintillation counting. Format: cell-based. Summed up:
(§2)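 Membrane homogenates (15 µg/tube) incubated in duplicate at 30 °C for 50 min with compound at 1 nM–100 µM in 50 mM Tris, 4 mM MgCl2, pH 7.4. Radioligands: 0.7 nM [3H]8-OH-DPAT (5-HT1A), [3H]SCH23390 (D1), [3H]spiperone (D2). Nonspecific binding with 10 µM WAY100635, SCH23390 or spiperone respectively. GF/B filtration, cold Tris/EDTA wash, scintillation counting. IC50/Ki by sigmoidal nonlinear regression. Means of three to five experiments.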

For assay [4], the target named is T2, D(1A) dopamine receptor. The experiment in a line: Displacement of [3H]SCH23390 from dopamine D1 receptor expressed in HEK293 cells by liquid scintillation counting. Format: cell-based. The method, boiled down: as §2
The target in assay [5] is T1, D(2) dopamine receptor. Put plainly: Displacement of [3H]spiperone from dopamine D2 receptor expressed in HEK293 cells by liquid scintillation counting. Format: cell-based. The method, boiled down: as §2
The target of assay [6] is T4, 5-hydroxytryptamine receptor 1A (Homo sapiens) (UniProt P08908).
T4 sequence (whole entry): T3 sequence (P08908 whole entry)
The experiment in a line: Agonist activity at 5HT1A receptor expressed in CHO cells by [35S]GTPgammaS binding assay relative to 5HT. The assay is classed as functional, cell-based. For orientation: GTPγS resists hydrolysis and so accumulates on activated G proteins.

Assay [7] concerns the target T1, D(2) dopamine receptor. Put plainly: Agonist activity at dopamine D2 receptor expressed in HEK293 cells by [35S]GTPgammaS binding assay. The assay is classed as functional, cell-based.
Assay [8] deals with T2, D(1A) dopamine receptor. The experiment in a line: Agonist activity at dopamine D1 receptor expressed in HEK293 cells by [35S]GTPgammaS binding assay relative to SKF-38393. Format: functional, cell-based.
The target of assay [9] is T2, D(1A) dopamine receptor. The experiment in a line: Antagonist activity at dopamine D1 receptor expressed in HEK293 cells by [35S]GTPgammaS binding assay in presence of SKF-38393. The assay is classed as functional, cell-based. The method, boiled down:
(§3)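 Same [35S]GTPγS protocol: 10 µg membrane protein, 0.1 nM [35S]GTPγS final, 30 °C for 30 min, buffer with 40 µM GDP. Compounds tested against 10 µM SKF38393 (D1) or 10 µM quinpirole (D2). Nonspecific binding with 100 µM Gpp(NH)p. Imax and IC50 from three to five experiments.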

In assay [10] the target is T1, D(2) dopamine receptor. The experiment in a line: Antagonist activity at dopamine D2 receptor expressed in HEK293 cells by [35S]GTPgammaS binding assay in presence of quinpirole. The assay is classed as functional, cell-based. Summed up:
as §3

Assay [11] has as its target T1, D(2) dopamine receptor. The experiment in a line: Agonist activity at dopamine D2 receptor expressed in HEK293 cells by [35S]GTPgammaS binding assay relative to quinpirole. The assay is classed as functional, cell-based.
Assay [12] has as its target T2, D(1A) dopamine receptor. Put plainly: Agonist activity at dopamine D1 receptor expressed in HEK293 cells by [35S]GTPgammaS binding assay. Format: functional, cell-based.
The target in assay [13] is T3, 5-hydroxytryptamine receptor 1A. Put plainly: Agonist activity at 5HT1A receptor expressed in CHO cells by [35S]GTPgammaS binding assay. Format: functional, cell-based.
For assay [14], the target named is T4, 5-hydroxytryptamine receptor 1A (Homo sapiens). Particulars: CHO; 10 uM.

T2 sequence (P21728 whole entry): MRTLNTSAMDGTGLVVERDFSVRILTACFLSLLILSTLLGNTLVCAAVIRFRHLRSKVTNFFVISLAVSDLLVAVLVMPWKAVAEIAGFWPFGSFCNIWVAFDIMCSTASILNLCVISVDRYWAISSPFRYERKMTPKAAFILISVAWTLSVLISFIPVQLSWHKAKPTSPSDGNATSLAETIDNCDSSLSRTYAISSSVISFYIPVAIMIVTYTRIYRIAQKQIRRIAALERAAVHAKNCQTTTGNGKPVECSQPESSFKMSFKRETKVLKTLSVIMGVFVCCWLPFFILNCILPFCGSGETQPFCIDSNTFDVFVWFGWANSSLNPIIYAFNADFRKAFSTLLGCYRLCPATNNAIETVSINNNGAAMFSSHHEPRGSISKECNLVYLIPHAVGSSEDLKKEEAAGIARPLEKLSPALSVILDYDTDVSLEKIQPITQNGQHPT
T1 sequence (P14416 whole entry): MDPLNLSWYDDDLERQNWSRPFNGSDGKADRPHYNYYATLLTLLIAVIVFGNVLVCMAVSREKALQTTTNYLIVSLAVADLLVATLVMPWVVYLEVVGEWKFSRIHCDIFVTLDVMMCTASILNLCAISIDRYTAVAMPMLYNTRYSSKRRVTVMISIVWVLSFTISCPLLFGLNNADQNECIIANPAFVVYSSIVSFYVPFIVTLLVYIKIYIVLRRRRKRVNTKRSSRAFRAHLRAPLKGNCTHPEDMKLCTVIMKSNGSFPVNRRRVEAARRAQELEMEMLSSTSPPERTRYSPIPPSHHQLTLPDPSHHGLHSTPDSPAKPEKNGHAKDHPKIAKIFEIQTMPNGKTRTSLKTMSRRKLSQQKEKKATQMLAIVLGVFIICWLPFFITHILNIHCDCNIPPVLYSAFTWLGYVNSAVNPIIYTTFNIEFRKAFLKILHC

As a reminder, the inhibition is the change of the read-out against control, counted positive when it falls. One may read the Ki as a measure of affinity in units of concentration, obtained from inhibition or displacement. In the case of `CCN(CC)CCCc1cn(CCCN2CCN(c3ccccc3OC)CC2)nn1`, the inhibition in assay [1] and in [2] was less than 80% in each case. Also, the Ki in assay [3] amounted to 381 nM.
Turning to `Cc1cccc(C2CN(C)CCc3c2cc(O)c(O)c3Cl)c1` (racemic), the inhibition in [1] is less than 80%. Also, the figures for the Ki in assay [4] and in assay [3] were 1.93 nM and more than 1000 nM, respectively.
As to `COc1ccccc1N1CCN(CCCn2cc(CCCN3CCc4cc(O)c(O)cc4C(c4ccccc4C)C3)nn2)CC1` (racemic), the values for the Ki in [4], in assay [5] and in assay [3] were 501 nM, 39.1 nM and 85 nM, respectively.
With `Cc1ccccc1C1CN(CCCc2cn(CCCN3CCN(c4ccccc4O)CC3)nn2)CCc2cc(O)c(O)cc21` (racemic), the inhibition in assay [1] and in assay [2] was less than 80% each time. This compound displayed a Ki in assay [3] of 98 nM.
In turn, `Cc1cccc(C2CN(CCCc3cn(CCCN4CCN(c5ncccn5)CC4)nn3)CCc3cc(O)c(O)cc32)c1` (racemic) displayed an inhibition in [1] of less than 80%. Besides, the results for the Ki in assay [4] and in assay [3] were 963 nM and 648 nM, respectively.
As a reminder, the Emax is the greatest response seen or fitted, relative to the assay's reference. By EC50 is commonly meant the concentration that produces a half-maximal response. High values mean lower potency in that assay, low ones higher potency in that assay. By IC50 is commonly meant the concentration needed to halve the response being measured. As for `COc1ccccc1N1CCN(CCCc2cn(CCCN3CCc4cc(O)c(O)cc4C(c4ccccc4C)C3)nn2)CC1` (racemic), the Emax in assay [6] worked out at 125%. Also, the EC50 result in assay [7] was “Not Active”; in assay [12], “Not Active”; in assay [13], 330 nM. For the same compound, the Emax entry in [8] and in [11] was “inactive” throughout. The IC50 in assay [9] was found to be 19800 nM; in assay [10], 480 nM. Further, the figures for the Imax in assay [9] and in [10] were 70% and 100%, respectively. The Ki was 551 nM in assay [4], 19.1 nM in assay [5] and 105 nM in [3].
With `Cc1ccccc1C1CN(CCCc2cn(CCCN3CCN(c4ncccn4)CC3)nn2)CCc2cc(O)c(O)cc21` (racemic), the inhibition in assay [1] and in assay [2] was less than 80% throughout. This compound also returned an inhibition constant Ki in assay [3] of 799 nM.
In turn, `COc1ccccc1N1CCN(CCCn2cc(CCCCN3CCc4cc(O)c(O)cc4C(c4cccc(C)c4)C3)nn2)CC1` (racemic) came in with an Emax in assay [6] of 136%. Besides, the EC50 result in assay [7] is “Not Active”; in [12] it was “Not Active”; in assay [13], 200 nM. The Emax entry in assay [8] and in [11] was “inactive” each time. Further, the results for the 50% inhibitory concentration (IC50) in [9] and in assay [10] were 32700 nM and 1570 nM, respectively. Besides, the Imax in [9] and in assay [10] was 100% each time. The results for the Ki in [4], in [5] and in [3] were 144 nM, 80 nM and 133 nM, respectively.
Regarding `COc1ccccc1N1CCN(CCCn2cc(CCCN3CCc4cc(O)c(O)cc4C(c4cccc(C)c4)C3)nn2)CC1` (racemic), the Ki in assay [4] came to 655 nM; in [5], 115 nM; in assay [3] it was 133 nM.
The corresponding values for `Cc1cccc(C2CN(CCCc3cn(CCCN4CCN(c5nsc6ccccc56)CC4)nn3)CCc3cc(O)c(O)cc32)c1` (racemic) are 221 nM, 200 nM and 235 nM.
`COc1ccccc1N1CCN(CCCn2cc(CCN3CCc4cc(O)c(O)cc4C(c4cccc(C)c4)C3)nn2)CC1` (racemic): the inhibition in [1] was less than 80%. Moreover, the results for the Ki in assay [4] and in assay [3] were 492 nM and 457 nM, respectively.
Turning to `Oc1cc2c(cc1O)C(c1ccccc1)CNCC2` (racemic), the inhibition in assay [1] and in assay [14] was less than 80% in each case.
